# Screens (PubChem BioAssay)
# DYRK1A inh: blocks rat Dyrk1A kinase activity; inhibition, % at 12.5 µM; 310,000 tested, 0.43% active; Q63470; ADP-Glo luminescence, NFATc1 peptide; in the data active means inhibition above about 50%;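 further: plate controls were vehicle with enzyme for no effect and no enzyme for full effect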
# GSK3A inh: inhibitors of human GSK-3 alpha kinase; P49840; ADP-Glo luminescence, 60 min; inhibition, % at 10 µM; 320,000 tested, 0.1% active;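 active means more than half of replicates show inhibition above 20%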;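 further: GST-tagged GSK-3 alpha with peptide substrate and 25 µM ATP; 0% = DMSO neutral wells and 100% = GW8510 positive control wells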
# Arr AP2 block: blocks beta-arrestin peptide binding to AP2 adaptin; AID 504490; FITC-arrestin peptide / GST-AP2 beads, flow cytometry; AP2 beta2 appendage carries R879A mutation; inhibition, % at 10 µM; 340,000 tested, 0.31% active;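 active means inhibition above a set limit, near 3 SD of compounds lacking own fluorescence, cut at about 54% in these data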;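 further: plate controls were DMSO wells for no effect and 5 µM unlabelled arrestin peptide for full effect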
#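 system = GST-tagged AP2 beta2-adaptin appendage (R879A) on 4 µm glutathione beads | reagent = FITC-labelled arrestin peptide probe, 50 nM final | schedule = compound with beads 12 min RT, then probe 1 h RT | signal = HyperCyt-sampled flow cytometry, FL1 channel, ex 488/em 535 nm | read-out = percent response from loss of bead-bound FITC fluorescence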
# GSK3beta inhib: human GSK3beta kinase inhibition; P49841; 300,000 tested, 0.038% active; GST-GSK3beta kinase, ADP-Glo luminescence, 60 min; stronger effect = lower value; activity score (negative = inhibition), % at 10 µM; AID 2097;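 active means more than half of replicate wells score below -50%, meaning over 50% inhibition versus plate controls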;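 further: 0% = median DMSO wells and -100% = median GW8510 positive control wells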
#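 Assay system: GST-fused GSK3beta enzyme, cell-free / Medium: Tris pH 7.5 buffer with MgCl2, DTT, BSA, heparin / Also added: peptide substrate plus 25 µM ATP (final) / Compound: 10 µM single point / Timing: kinase reaction with compound 60 min at room temperature / Detection: ADP-Glo luminescence / Benchmarks: DMSO neutral wells and GW8510 at 20 µM as positive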
# STK33 inh: blocks human STK33 kinase activity. inhibition, % at 10 µM. purified STK33, MBP phosphorylation, ADP-Glo luminescence. AID 2661. 320,000 tested, 0.073% active;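 active means inhibition at or above 25%, using the most active replicate where run in duplicate; inactive means inhibition below 25%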
# Rin1-Abl PPI inh: blocks binding of human Rin1 to Abl; TR-FRET Rin1/Abl binding, biochemical; 360,000 tested, 0.4% active; inhibition, % at 7.35 µM; in the data active means inhibition above about 5%, passing the limit was not always enough
# Rin1 Abl conf: confirmation of inhibitors of human Rin1-Abl interaction; shares compounds with Rin1-Abl PPI inh; TR-FRET Rin1-Abl binding, purified proteins; inhibition, % at 7.35 µM; 1,300 tested, 49% active
# GFP quencher: quenches GFP fluorescence, counter-screen for Rin1-Abl inhibitors | inhibition, % at 6.75 µM | inhibitors/quenchers counterscreen | 1,300 tested, 8.5% active | shares compounds with Rin1-Abl PPI inh;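 further: ABL1-eGFP fusion protein alone without its partner RIN1-SBP; 0% = protein with vehicle and 100% = wells lacking protein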
# GFP quench dose: quenches GFP in dose response, Rin1-Abl counter-screen; shares compounds with Rin1-Abl PPI inh; GFP fluorescence interference/quenching counterscreen; IC50, µM; 230 tested, under 10 active; AID 602182; call rule not given here;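 further: ABL1-eGFP fusion protein alone without its RIN1 binding partner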
# * hit, by the source's call; i = inactive; · = not tested or not shown. Most compounds without a hit are left out; they make up all but 0.99% or so of the library. Unless noted, no stated cut-off is given here; in the data, active means inhibition above about 6.5%; inactive means the rest.
SMILES,DYRK1A inh,GSK3A inh,Arr AP2 block,GSK3beta inhib,STK33 inh,Rin1-Abl PPI inh,Rin1 Abl conf,GFP quencher,others
COc1ccc(CNC2CCCc3ccccc32)c(OC)c1 (configuration not stated),·,3,-3,5,-3,6.2*,0,0,
Cc1ccc(-n2nc(C)c3c2C(Br)C(C)(C)CC3=O)nc1 (configuration not stated),5,·,-4,·,·,2,·,·,
CCOC(=O)C1=C(C)OC(N)=C(C#N)C1c1ccccc1 (configuration not stated),-5,1,30,-4,-2,-2,·,·,
O=c1cc2c(=O)oc3cc(O)c(O)oc3c2c(O)c1O,32,·,27,2,·,56*,51*,34*,
CCOC(=O)c1cnc(-n2nc(C)cc2C)[nH]c1=O,-1,-3,30,1,-2,-3,·,·,
CC1(C(=O)NCc2ccc(C(F)(F)F)cc2)CCN1Cc1cc2ccccc2o1 (configuration not stated),·,·,·,·,·,9.0*,-2,1,
CCC(c1nc2ccccc2c(=O)n1CCN1CCOCC1)N1C(=O)c2ccccc2C1=O (configuration not stated),3,-1,-5,-2,-1,-1,·,·,
CCOC(=O)c1[nH]c2ccc(OC)cc2c1NC(=O)OC,-2,·,2,0,0,-6,·,·,
c1ccc2[nH]c(SCc3cn4ccccc4n3)nc2c1,2,6,38,-2,0,5.6*,-2,1,
CCN1C(=O)[C@H]2[C@@H](c3ccc(-c4ccc(OC)cc4)cc3)N[C@@](CC(C)C)(C(=O)OC)[C@H]2C1=O,3,-2,1,2,0,0,·,·,
OCCNc1nc(Nc2ccc(O)cc2)nc2ccccc12,47,4,7,3,3,-2,·,·,
N#CC(=C1Nc2ccccc2N1)S(=O)(=O)c1ccccc1,0,1,19,-1,-1,9.5*,-3,1,
CCc1nc2nc(C)c(NS(=O)(=O)c3ccc(CC(C)C)cc3)c(=O)n2[nH]1,-1,-3,10,·,0,8.2*,2,1,
O=C(Nc1ccn(C2CCC(CO)O2)c(=O)n1)c1ccccc1 (configuration not stated),·,·,·,·,·,65*,56*,0,
COc1ccc(N(CC(=O)Nc2ccccc2F)S(=O)(=O)c2ccc(OC)c(OC)c2)cc1,-2,-2,9,0,1,-1,·,·,
COc1cccc(NC(=O)c2ccncc2)c1,11,6,0,1,1,-2,·,·,
Cc1ccccc1OCC(=O)NCCNC(=O)c1ccccn1,-5,6,12,-4,-2,15*,-1,1,
CCCCN1C(=O)NC2NC(=O)NC21 (configuration not stated),1,-1,-1,2,-1,97*,99*,-2,GFP quench dose=>68
O=C(/C=C/c1ccc(O)c(O)c1)OC1C(O)CC(OC(=O)/C=C/c2ccc(O)c(O)c2)(C(=O)O)CC1O (configuration not stated),2,2,8,3,0,23*,31*,2,GFP quench dose=>68
Cc1cc(NC(=O)COC(=O)CCS(=O)(=O)c2ccc(C)c(C)c2)no1,-2,-2,7,2,-2,0,·,·,
Cc1nn(CC(=O)Nc2ccc(C(=O)N3CCCCC3)cc2)c(=O)c2ccccc12,0,0,0,-1,0,12*,13*,0,
O=C(NCCCO)c1ccc2nc(-c3ccco3)c(-c3ccco3)nc2c1,9,·,49,·,·,11*,2,11*,
Cn1nc(C(C)(C)C)cc1C(=O)N1CCC(C)(C(=O)NS(=O)(=O)C2CC2)C1 (configuration not stated),·,·,·,·,·,-4,·,·,
Cc1cc(Cl)c(C)c(S(=O)(=O)N2CCN(CC(=O)N3CCOCC3)CC2)c1Cl,·,9,22,·,-2,2,·,·,
COc1ccc2c(c1)[C@H]1[C@H](CO2)[C@H](c2ccccc2)[C@]2(C)C(=O)Nc3ccc(C)cc3C(=O)N12,1,-1,32,·,0,2,·,·,
SMILES,DYRK1A inh,GSK3A inh,Arr AP2 block,GSK3beta inhib,STK33 inh,Rin1-Abl PPI inh,Rin1 Abl conf,GFP quencher,others
CN(C)CCCNC(=O)C[C@H]1C[C@H](C(=O)N2CCOCC2)[C@@]2(C)c3[nH]c4cc(-c5ccco5)ccc4c3CCN2C1=O,·,·,2,·,·,-3,·,·,
CCOc1ccc(C(C(=O)NCC2CCCO2)N(C(=O)c2snc(C(N)=O)c2N)c2ccccc2F)cc1 (configuration not stated),4,2,-12,1,-1,8.5*,11*,0,
COc1ccc(-c2nc3ccccc3s2)cc1O,-4,4,6,-2,3,1,·,·,
COC(=O)c1ccccc1-c1c2ccc(=N)cc-2oc2cc(N)ccc12,8,4,i,·,2,i,·,·,
COc1ccc(N2CCN(c3nc4c(c(=O)n(C)c(=O)n4C)n3Cc3ccccc3)CC2)cc1,3,-2,2,-6,0,5.8*,7.7*,0,
CCn1c(N2CCN(CC(=O)c3c(C)n(C)c4ccccc34)CC2)nc2c1c(=O)[nH]c(=O)n2C,2,-2,6,1,-1,6.4*,-2,0,
Cc1cc(C)nc(NC(=O)c2c(Cl)cccc2Cl)n1,9,-1,11,-3,-1,4.4*,2,3,
COc1ccccc1N(C(=O)c1snc(C(N)=O)c1N)C(C(=O)NCc1ccccc1)c1ccc(O)cc1 (configuration not stated),2,·,17,-1,·,22*,23*,1,GFP quench dose=>68
CC(=O)NS(=O)(=O)c1ccc(NS(=O)(=O)c2ccc(F)cc2)cc1,-1,-2,-3,0,0,5.8*,-3,2,
Cc1ccc(NC(=O)c2cccc(S(=O)(=O)N3CCN(c4ccccc4)CC3)c2)nc1,11,·,-1,0,·,2,·,·,
O=C(NCc1ccccc1OC(F)(F)F)C1CCC(=O)N(Cc2ccccn2)C1 (configuration not stated),·,-1,16,-6,-1,1,·,·,
C=CC[C@@H](CC(=O)N[C@H](CO)Cc1ccccc1)C(=O)NC[C@H](OC(=O)[C@@H](CC=C)Cc1ccc(F)cc1)c1ccccc1,6,1,-9,·,0,2,·,·,
Cc1cc(=O)n2nc(N3CCCC(C(=O)N4CCc5ccccc54)C3)sc2n1 (configuration not stated),-4,-6,-39,2,-1,13*,17*,1,
CCOC(=O)c1c(NC(=O)CSc2cccc[n+]2[O-])sc(C(=O)Nc2ccccc2)c1C,-2,-1,-1,-2,0,-1,·,·,
